The nature of experiment [1]: Cytotoxicity against human NCI60 cells. The class given is functional. The gist of the method:
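NCI 60-cell-line panel. GI50, TGI and LC50 (50% growth inhibition, total growth inhibition and 50% lethality) are given as the mean across all 60 lines.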

Experiment [2] has as its system Nucleic Acid. Description: Binding affinity to calf thymus DNA assessed as change in melting temperature at 5 uM at pH 7 after 18 hrs by thermal denaturation assay. The format is nucleic-acid assay. The conditions noted are these: Bos taurus.
Experiment [3] has as its system Nucleic Acid. Description: Binding affinity to calf thymus DNA assessed as change in melting temperature at 5 uM at pH 7 after 4 hrs by thermal denaturation assay. The format is nucleic-acid assay. The conditions noted are these: Bos taurus.
Experiment [4] concerns Nucleic Acid. Description: Binding affinity to ICB1 site of human topoisomerase 2alpha promoter after 17 hrs by DNase 1 footprinting assay. The format is nucleic-acid assay. The essentials:
(§1)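 Reported value is the lowest conjugate concentration that gives a measurable footprint at the respective inverted CCAAT site.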

Experiment [5] has as its system Nucleic Acid. Description: Binding affinity to ICB2 site of human topoisomerase 2alpha promoter after 17 hrs by DNase 1 footprinting assay. The class given is nucleic-acid assay. The gist of the method:
as §1

In general, GI50 refers to the concentration that inhibits growth by half. Higher therefore signals lower sensitivity of the cells. For orientation: TGI means the concentration at which net growth stops. A low value points to more potent growth arrest. Usually ΔTm stands for the change in melting temperature against a reference sample. For the compound `COC(=O)c1cc(NC(=O)c2cc(NC(=O)CCCOc3cc4c(cc3OC)C(=O)N3CCC[C@H]3C=N4)cn2C)cn1C`, in experiment [1], halving of growth (GI50) required 0.011 µM, the LC50 (50% lethal concentration) amounted to 10 µM and total growth inhibition (TGI) required 0.12 µM. Also, the ΔTm in the experiment with Nucleic Acid [2] was 15.1 °C. Besides, the ΔTm in the experiment on Nucleic Acid [3] amounted to 14.5 °C. In the experiment with Nucleic Acid [4], the Activity was found to be 1 µM. Also, the Activity in the experiment with Nucleic Acid [5] turned out to be 1 µM.

In experiment [1], `COC(=O)CCCOc1cc2c(cc1OC)C(=O)N1CCC[C@H]1C=N2` gave a 50% growth inhibitory concentration (GI50) of 1.74 µM, an LC50 (50% lethal concentration) of 46.8 µM and a TGI of 11.8 µM. Besides, the ΔTm with Nucleic Acid [2] was 0.4 °C. The thermal shift (ΔTm) in the experiment with Nucleic Acid [3] came to 0.3 °C.

The record behind these values is ChEMBL document CHEMBL1799996, “Novel C8-linked pyrrolobenzodiazepine (PBD)-heterocycle conjugates that recognize DNA sequences containing an inverted CCAAT box” (2011).
